Measured values published in ChEMBL document CHEMBL1687713 (Antimicrob Agents Chemother, 2008).
Converted amounts (≈) assume the structure as drawn. The source made the active and inactive calls. No cut-off for these calls is given here.

Tests used:
[1] = Ratio of AUC in Wistar rat tissue cage fluid to MIC for Staphylococcus epidermidis ATCC 27626 at 25 mg/kg, ip measured on day 4; format: functional; settings: route intraperitoneal
Staphylococcus aureus [2] = assay: (§1) Antimicrobial activity against […] Staphylococcus aureus ATCC 29213 tissue cage Wistar rat infected model assessed as bacterial load reduction at 25 mg/kg, ip bid treated for 7 days measured 24 hrs after last dose (reference value: 6.8 +/-0.8 logCFU/ml); format: functional; settings: route intraperitoneal
[3] = AUC in Staphylococcus epidermidis ATCC 27626 infected Wistar rat tissue cage fluid at 25 mg/kg, ip measured on day 4; format: ADME, organism-based; parameters: dose 25 mg/kg, route intraperitoneal
Staphylococcus aureus [4] = assay: Bactericidal activity against log phase culture of […] Staphylococcus aureus ATCC 29213 at 8 times MIC; format: functional, organism-based
Summary of the method: (§2)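 24-h killing curves in log phase using subinhibitory and clinically available concentrations, single drug or with rifampin. Bactericidal activity is a ≥3-log10 CFU/ml fall from the initial inoculum at 24 h.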

[5] = Ratio of Cmax in Wistar rat tissue cage fluid to MIC for Staphylococcus epidermidis ATCC 27626 at 25 mg/kg, ip measured on day 4; format: functional; settings: route intraperitoneal
[6] = Cmax in Staphylococcus epidermidis ATCC 27626 infected Wistar rat tissue cage fluid at 25 mg/kg, ip measured on day 4; format: ADME, organism-based; parameters: dose 25 mg/kg, route intraperitoneal
[7] = AUC in Staphylococcus epidermidis ATCC 27626 infected Wistar rat serum at 25 mg/kg, ip measured on day 4; format: ADME, organism-based; parameters: dose 25 mg/kg, route intraperitoneal
Staphylococcus aureus [8] = assay: Antimicrobial activity against stationary phase culture of […] Staphylococcus aureus ATCC 29213 by macrodilution method; format: functional
Summary of the method: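 Macrodilution MIC and MBC. MIC: lowest concentration inhibiting macroscopic growth. MBC: lowest concentration killing 99.9% of the initial inoculum. Log-phase cultures were used, and MBC was also determined in stationary phase. Subcultures were streaked down the plate centre and left to dry before spreading, to avoid carryover.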

[9] = Cmax in Escherichia coli ATCC 35218 infected Wistar rat tissue cage fluid at 100 mg/kg/day, ip measured on day 4; format: ADME, organism-based, Interstitial fluid; parameters: dose 100 mg/kg/day, route intraperitoneal
Staphylococcus aureus [10] = assay: as §1, with “100 mg/kg/day,” for “25 mg/kg,”, “ip” for “ip bid”, “logCFU/ml) co-treated with 25 mg/kg rifampin, ip bid” for “logCFU/ml)”; format: functional
Staphylococcus aureus [11] = assay: Antimicrobial activity against […] Staphylococcus aureus ATCC 29213 tissue cage Wistar rat infected model assessed as bacterial load reduction at 100 mg/kg/day, ip treated for 14 days measured 24 hrs after last dose (reference value: 7.2 +/- 0.6 logCFU/ml) co-treated with 25 mg/kg rifampin, ip bid; format: functional
Staphylococcus aureus [12] = assay: (§3) Antimicrobial activity against […] Staphylococcus aureus ATCC 29213 coverslip Wistar rat infected model assessed as bacterial load reduction at 100 mg/kg/day, ip treated for 14 days measured 24 hrs after last dose (reference value: 5.4 +/- 1 logCFU/ml); format: functional; settings: route intraperitoneal
[13] = AUC in Escherichia coli ATCC 35218 infected Wistar rat serum at 100 mg/kg/day, ip measured on day 4; format: ADME, organism-based; parameters: route intraperitoneal
[14] = AUC in Escherichia coli ATCC 35218 infected Wistar rat serum at 50 mg/kg/day, ip measured on day 4; format: ADME, organism-based; parameters: route intraperitoneal
Staphylococcus aureus [15] = assay: Antimicrobial activity against […] Staphylococcus aureus ATCC 29213 tissue cage Wistar rat infected model assessed as bacterial load reduction at 100 mg/kg/day, ip treated for 14 days measured 24 hrs after last dose (reference value: 7.2 +/- 0.6 logCFU/ml); format: functional; settings: route intraperitoneal
[16] = AUC in Escherichia coli ATCC 35218 infected Wistar rat tissue cage fluid at 100 mg/kg/day, ip measured on day 4; format: ADME, organism-based; parameters: route intraperitoneal
Staphylococcus aureus [17] = assay: as §1, with “50 mg/kg/day,” for “25 mg/kg,”, “ip” for “ip bid”, “logCFU/ml) co-treated with 25 mg/kg rifampin, ip bid” for “logCFU/ml)”; format: functional
Staphylococcus aureus [18] = assay: Antimicrobial activity against methicillin-resistant Staphylococcus aureus ATCC 29213 tissue cage Wistar rat infected model assessed as bacterial load reduction at 50 mg/kg/day, ip treated for 7 days measured 24 hrs after last dose (reference value: 6.8 +/-0.8 logCFU/ml); format: functional; settings: route intraperitoneal
Staphylococcus aureus [19] = assay: Antimicrobial activity against […] Staphylococcus aureus ATCC 29213 tissue cage Wistar rat infected model assessed as bacterial load reduction at 100 mg/kg/day, ip treated for 7 days measured 24 hrs after last dose (reference value: 6.8 +/-0.8 logCFU/ml); format: functional; settings: route intraperitoneal
Staphylococcus aureus [20] = assay: Antimicrobial activity against […] Staphylococcus aureus ATCC 29213 at 2 times MIC in presence of rifampin; format: functional, organism-based; summary of the method: as §2
Staphylococcus aureus [21] = assay: as §3, with “logCFU/ml) co-treated with 25 mg/kg rifampin, ip bid” for “logCFU/ml)”; format: functional
[22] = AUC in Escherichia coli ATCC 35218 infected Wistar rat tissue cage fluid at 50 mg/kg/day, ip measured on day 4; format: ADME, organism-based; parameters: route intraperitoneal
[23] = Cmax in Escherichia coli ATCC 35218 infected Wistar rat tissue cage fluid at 50 mg/kg/day, ip measured on day 4; format: ADME, organism-based, Interstitial fluid; parameters: dose 50 mg/kg/day, route intraperitoneal

For CO[C@H]1/C=C/O[C@@]2(C)Oc3c(C)c(O)c4c(O)c(c(/C=N/N5CCN(C)CC5)c(O)c4c3C2=O)NC(=O)/C(C)=C\C=C\[C@H](C)[C@H](O)[C@@H](C)[C@@H](O)[C@@H](C)[C@H](OC(C)=O)[C@@H]1C [RIFAMPIN], the Ratio [1] was 20260, the log10CFU/ml (Staphylococcus aureus [2]) was 6.9 and the AUC [3] was 304 µg·h/mL. For the same molecule, the Activity (Staphylococcus aureus [4]) was “Active”, the Ratio [5] was 440 and the Cmax [6] was 6600 ng/mL. The AUC [7] was 277 µg·h/mL and the MBC (Staphylococcus aureus [8]) was 4 µg/mL (≈ 4.86 µM).
With C[C@H]1COc2c(N3CCN(C)CC3)c(F)cc3c(=O)c(C(=O)O)cn1c23.C[C@H]1COc2c(N3CCN(C)CC3)c(F)cc3c(=O)c(C(=O)O)cn1c23.O [LEVOFLOXACIN] the Cmax [9] was 12000 ng/mL, the log10CFU/ml (Staphylococcus aureus [10]) was 6.74 and the log10CFU/ml (Staphylococcus aureus [11]) was 3.37. For the same molecule, the log10CFU/ml (Staphylococcus aureus [12]) was 2.24, the AUC [13] was 106 µg·h/mL and the AUC [14] was 77 µg·h/mL. The log10CFU/ml (Staphylococcus aureus [15]) was 2.9, the AUC [16] was 117 µg·h/mL and the log10CFU/ml (Staphylococcus aureus [17]) was 6.7. The log10CFU/ml (Staphylococcus aureus [18]) was 6.4, the log10CFU/ml (Staphylococcus aureus [19]) was 6.74 and the inhibition (Staphylococcus aureus [20]) was “inactive”. It also gave a log10CFU/ml (Staphylococcus aureus [21]) of 3.36, an MBC (Staphylococcus aureus [8]) of over 8 µg/mL and an AUC [22] of 68 µg·h/mL. For the same molecule, the Cmax [23] was 6000 ng/mL.
